Experimental findings from article PMC11840607 (ACS Omega, 2025) are described below.

Experiment [1] deals with H1975 cells. The experiment can be described thus: MTT antiproliferative assay, H1975. In kind it is cell-based, human. Particulars: ratio of IC50 BEAS-2B to H1975. The method in brief: (§1)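 Cell culture: A549, PC9 and normal lung epithelial BEAS-2B in DMEM with 10% FBS and penicillin/streptomycin/amphotericin B; H1975 in RPMI-1640 with 10% FBS; all at 37 °C, 5% CO2. Log-phase cells seeded at 3 × 10^3/well overnight, then exposed to graded compound concentrations or DMSO for 72 h. MTT added for 4 h in the dark, crystals dissolved in DMSO, absorbance read at 490 nm; three parallel experiments.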

The subject of experiment [2] is A549 cells. Put plainly: MTT antiproliferative assay, A549. In kind it is cell-based, human. Particulars: ratio of IC50 BEAS-2B to A549. The method in brief: as §1
For experiment [3], the system named is cleaved-caspase 9, Bax, Bcl-2. The experiment can be described thus: Western blot of apoptosis-related proteins. Particulars: A549, 48 h. In kind it is cell-based, human. The method in brief:
(§2)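 Cells treated with the indicated concentrations of test compound for 48 h. Lysates were heat-denatured at 104 °C for 12 min, protein measured by BCA, and equal amounts run on SDS-PAGE and transferred to PVDF. Membranes were blocked 1 h with 5% BSA or milk, incubated with primary antibody overnight at 4 °C, then secondary 2 h at room temperature. Detection by ECL; bands quantified by densitometry.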

In experiment [4] the test system is mitochondrial membrane potential. Put plainly: Mitochondrial membrane potential, JC-1, flow cytometry. The experiment is classed as cell-based. Particulars: control 19.25%. The method in brief: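 Cells in six-well plates were stained with JC-1 working solution, prepared per kit, for 20 min at 37 °C. After a PBS wash, mitochondrial membrane potential was measured by flow cytometry and also viewed by fluorescence microscopy.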

Experiment [5] concerns ALK, p-ALK. The experiment can be described thus: Western blot of ALK and p-ALK. The experiment is classed as cell-based, human. Particulars: A549, 48 h. The method in brief: (§3)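 A549 cells were exposed to the indicated test compound concentrations for 48 h, then lysed and heat-denatured at 104 °C for 12 min. Protein was quantified by BCA, and equal amounts were resolved by SDS-PAGE onto PVDF. Membranes were blocked 1 h (5% BSA or skim milk), given primary antibody overnight at 4 °C, washed in TBST, given secondary antibody 2 h at room temperature, and imaged by ECL.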

Experiment [6] has as its system A549 spheroids. The experiment can be described thus: 3D spheroid cell inhibition assay. The experiment is classed as cell-based, human. Particulars: treated every 3 days. The method in brief:
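A549 cells seeded at 20 000 cells/well in ultralow-attachment U-bottom wells to form tumor spheroids. Once formed, spheroids were exposed to the indicated concentrations of test compound, renewed every 3 days. Spheroids were photographed under a microscope to document growth and morphology.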

Experiment [7] has as its system A549 cells. Put plainly: Cell cycle analysis, PI staining, flow cytometry. Particulars: A549, 48 h. In kind it is cell-based, human. The method in brief:
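A549 cells were exposed to a range of test compound concentrations for 48 h. They were then washed in cold PBS, fixed in precooled 70% ethanol and held overnight at −20 °C. After a PBS wash, cells were stained for 30 min at room temperature in the dark with PI (50 μg/mL) plus RNase A (100 μg/mL). DNA content was read by flow cytometry.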

The test system of experiment [8] is ALK. The experiment can be described thus: Proteome Profiler Human Phospho-RTK Array. Particulars: A549, 2.0 μM, 24 h. The experiment is classed as cell-based. The method in brief: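 A549 cells were treated with test compound (2.0 μM) or left untreated for 24 h, then lysed in buffer with protease and phosphatase inhibitors. Protein was measured by Bradford. Arrays covering 49 phospho-RTKs were blocked for 1 h, then incubated with 450 μg lysate overnight at 4 °C. After three washes, arrays were probed for 2 h with anti-phospho-tyrosine-HRP and developed by chemiluminescence.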

For experiment [9], the system named is p27, p21, CDK2, p-Rb. The experiment can be described thus: Western blot of G1 phase associated proteins. In kind it is cell-based, human. Particulars: A549, 0.5 to 2.0 μM, 48 h. The method in brief: as §3
In experiment [10] the test system is A549 cells. Put plainly: Annexin V-FITC/PI apoptosis assay, flow cytometry. The experiment is classed as cell-based, human. Particulars: 48 h, control 2.64%. The method in brief: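 A549 cells seeded at 1 × 10^5 per well in 6-well plates and left overnight. They were then treated with test compound for 48 h, collected by PBS rinsing and stained with Annexin V-FITC and PI for 15 min at room temperature in the dark. Apoptotic fractions were read by flow cytometry; mean ± SD, n = 3.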

Experiment [11] has as its system p-PI3K, p-AKT. The experiment can be described thus: Western blot of PI3K and AKT. In kind it is cell-based, human. Particulars: 48 h. The method in brief: as §2

For the compound `CN(C)CCn1cnc2ccc(-c3ccc4sc(NC(=O)Nc5ccc(F)cc5)nc4c3)cc2c1=O` [Compound 38], the “selectivity (fold) H1975 vs BEAS-2B” value in [1] is reported as 0.92 fold. Besides, the “selectivity (fold) A549 vs BEAS-2B” value in experiment [2] is reported as 1.30 fold.
As for `CCCn1cnc2ccc(-c3ccc4sc(NC(=O)Nc5ccc(F)cc5)nc4c3)cc2c1=O` [Compound 45], in [3], the Bax level result is “increased in a concentration-dependent manner”, the Bcl-2 level entry is given as “decreased” and the “cleaved-caspase 9 level” value is given as “increased in a concentration-dependent manner”. Further, the “JC-1 M2 fraction (change of Δψm)” value in experiment [4] (0.25 μM) amounted to 47.72%. In addition, the “JC-1 M2 fraction (change of Δψm)” value in [4] (0.5 μM) was determined as 51.16%. The “JC-1 M2 fraction (change of Δψm)” value in experiment [4] (1.0 μM) came out at 60.52%. Moreover, the “selectivity (fold) H1975 vs BEAS-2B” value in [1] is reported as 5.80 fold. In experiment [5], the “phosphorylation level of ALK (Western blot)” value was “reduces the phosphorylation levels of ALK” and the “total protein level of ALK (Western blot)” value is on record as “decreases the total protein levels of ALK”. Also, the “growth of A549 tumor spheres” value in [6] is given as “can inhibit the growth of tumor spheres”. Moreover, the cell cycle distribution entry in experiment [7] is reported as “induced cell cycle arrest at the G1 phase in a concentration-dependent manner”. The “phosphorylation level of ALK (Phospho-RTK array)” value in [8] is listed as “reduced the phosphorylation levels of ALK”. For the same compound, in experiment [9], the CDK2 expression level result is listed as “reduced in a concentration-dependent manner”, the p21 expression level entry is given as “markedly upregulated in a dose-dependent manner”, the p27 expression level result is “markedly upregulated in a dose-dependent manner” and the p-Rb expression level entry was “reduced in a concentration-dependent manner”. In addition, in [10] (A549, 2.0 μM), the “annexin V positive cells (Q2-4)” value was determined as 7.13%. Further, in [10] (A549, 4.0 μM), the “annexin V positive cells (Q2-4)” value came to 20.36%. In addition, the “selectivity (fold) A549 vs BEAS-2B” value in experiment [2] was 7.10 fold. In addition, in experiment [11], the p-AKT protein expression entry was “inhibited the protein expression” and the p-PI3K protein expression result is “inhibited the protein expression”.
In the case of `CC(=O)O[C@H]1C(=O)[C@@]2(C)[C@H]([C@H](OC(=O)c3ccccc3)[C@]3(O)C[C@H](OC(=O)[C@H](O)[C@@H](NC(=O)c4ccccc4)c4ccccc4)C(C)=C1C3(C)C)[C@]1(OC(C)=O)CO[C@@H]1C[C@@H]2O` [paclitaxel, reference compound], the “selectivity (fold) H1975 vs BEAS-2B” value in [1] was 3.28 fold. For the same compound, the “selectivity (fold) A549 vs BEAS-2B” value in experiment [2] was 0.42 fold.
